Measured values published in ChEMBL document CHEMBL1240366, “Blockade of X4-tropic HIV-1 cellular entry by GSK812397, a potent noncompetitive CXCR4 receptor antagonist” (Antimicrob Agents Chemother, 2010).

Assays:
[1] = tested on: Human immunodeficiency virus 1; test: Antiviral activity against HIV1 3B infected in human HOS cells after 72 hrs by luminescence assay; format: functional, organism-based; details: Human immunodeficiency virus 1, 3B
How it was run: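 HOS cells express hCXCR4, hCCR5 and hCD4 plus an HIV-1 LTR-luciferase reporter. 6,000 cells/well were plated in DMEM with 2% FCS and grown overnight, then pre-incubated with compound for 1 h. Virus pre-mixed with compound was added, and cells were incubated 72 h at 37°C. Read-out was luciferase luminescence. IC50 from a four-parameter logistic fit.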

[2] = tested on: HEK293; test: Cytotoxicity against HEK293 cells after 24 hrs by MTS assay; format: cell-based; details: Homo sapiens, HEK293, 24 h
How it was run: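 Viability in the cell-cell fusion format (BacMam-transduced HEK-293 cells mixed with HOS cells). Compound was added to the cell mix, and viability was read after 24 h with MTS dye.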

[3] = tested on: Human immunodeficiency virus 1; test: Antiviral activity against HIV1 Bal infected in human HOS cells after 72 hrs by luminescence assay; format: functional, organism-based; details: Human immunodeficiency virus 1, Bal
How it was run: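 R5-tropic virus infection of HOS cells (hCXCR4/hCCR5/hCD4, LTR-luciferase reporter). Cells were plated in DMEM with 2% FCS overnight, pre-incubated with compound for 1 h, then given virus pre-mixed with compound. Incubation was 72 h at 37°C. Read-out was luciferase luminescence. IC50 from a four-parameter logistic fit.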

[4] = tested on: Human immunodeficiency virus 1; test: Antiviral activity against HIV1 3B infected in human HOS cells after 72 hrs by luminescence assay in presence of alpha-acid glycoprotein and human serum albumin; format: functional, organism-based; details: Human immunodeficiency virus 1, 3B
How it was run: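 HOS LTR-luciferase viral assay (1 h compound pre-incubation, virus plus compound, 72 h, 37°C, luminescence) run with human serum albumin (45 mg/ml) with or without α-acid glycoprotein (1 mg/ml). Protein-free IC50 served as baseline for fold shift.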

[5] = biological target: Cytochrome P450 2C19 (Homo sapiens, UniProt P33261); test: Inhibition of CYP2C19 up to 30 uM; format: ADME
Sequence of Cytochrome P450 2C19 (P33261 whole entry): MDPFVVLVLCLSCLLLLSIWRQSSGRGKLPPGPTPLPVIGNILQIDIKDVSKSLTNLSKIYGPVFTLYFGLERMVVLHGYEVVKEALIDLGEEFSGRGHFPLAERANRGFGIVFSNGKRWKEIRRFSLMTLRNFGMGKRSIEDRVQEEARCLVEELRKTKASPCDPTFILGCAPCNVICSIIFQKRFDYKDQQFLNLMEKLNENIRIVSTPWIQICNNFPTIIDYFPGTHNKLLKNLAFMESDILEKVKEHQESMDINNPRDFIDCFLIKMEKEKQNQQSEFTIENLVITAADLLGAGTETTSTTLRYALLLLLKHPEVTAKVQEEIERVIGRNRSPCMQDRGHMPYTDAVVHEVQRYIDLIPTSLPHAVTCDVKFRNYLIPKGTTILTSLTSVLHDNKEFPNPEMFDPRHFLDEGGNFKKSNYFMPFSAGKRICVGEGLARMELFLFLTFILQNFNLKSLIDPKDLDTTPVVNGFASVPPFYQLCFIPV

[6] = biological target: T1, Cytochrome P450 1A2 (Homo sapiens, UniProt P05177); test: Inhibition of CYP1A2 up to 30 uM; format: ADME
T1 sequence (P05177 whole entry): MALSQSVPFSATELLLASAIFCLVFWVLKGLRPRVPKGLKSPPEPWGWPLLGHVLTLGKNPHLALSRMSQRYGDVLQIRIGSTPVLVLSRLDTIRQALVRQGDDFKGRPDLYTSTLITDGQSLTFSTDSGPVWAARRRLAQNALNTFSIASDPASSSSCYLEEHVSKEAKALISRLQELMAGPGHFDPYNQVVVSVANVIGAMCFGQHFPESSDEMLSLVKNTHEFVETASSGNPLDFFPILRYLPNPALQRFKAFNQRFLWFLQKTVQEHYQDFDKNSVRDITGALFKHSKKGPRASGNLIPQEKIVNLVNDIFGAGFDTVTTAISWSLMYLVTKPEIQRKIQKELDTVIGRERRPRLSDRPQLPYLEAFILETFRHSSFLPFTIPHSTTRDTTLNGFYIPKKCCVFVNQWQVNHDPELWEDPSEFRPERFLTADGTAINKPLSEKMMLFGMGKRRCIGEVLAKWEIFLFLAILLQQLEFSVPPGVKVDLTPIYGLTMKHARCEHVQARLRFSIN

[7] = biological target: Cytochrome P450 2C9 (Homo sapiens, UniProt P11712); test: Inhibition of CYP2C9 up to 30 uM; format: ADME
Sequence of Cytochrome P450 2C9 (P11712 whole entry): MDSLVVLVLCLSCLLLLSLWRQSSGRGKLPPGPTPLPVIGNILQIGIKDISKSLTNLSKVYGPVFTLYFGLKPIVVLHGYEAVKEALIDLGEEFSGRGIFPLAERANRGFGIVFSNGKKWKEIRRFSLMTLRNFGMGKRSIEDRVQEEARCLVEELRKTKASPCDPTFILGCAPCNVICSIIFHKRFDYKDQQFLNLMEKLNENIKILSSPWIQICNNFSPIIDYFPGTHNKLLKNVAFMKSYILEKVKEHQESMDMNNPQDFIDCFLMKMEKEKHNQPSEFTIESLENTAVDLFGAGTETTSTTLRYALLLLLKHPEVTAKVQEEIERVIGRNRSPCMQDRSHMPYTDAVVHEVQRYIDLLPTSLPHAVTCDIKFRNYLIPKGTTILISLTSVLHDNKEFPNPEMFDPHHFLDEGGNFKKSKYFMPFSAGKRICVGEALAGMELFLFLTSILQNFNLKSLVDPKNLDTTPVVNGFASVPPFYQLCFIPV

[8] = Volume of distribution at steady state in dog at 1 mg/kg, iv administered as single dose after 24 hrs by liquid chromatography-mass spectroscopy; format: ADME, organism-based, Canis lupus familiaris; set-up: dose 1 mg/kg, route intravenous; details: in vivo, read-out: Vdss
[9] = Clearance in dog at 1 mg/kg, iv administered as single dose after 24 hrs by liquid chromatography-mass spectroscopy; format: ADME, organism-based, Canis lupus familiaris; set-up: dose 1 mg/kg, route intravenous; details: in vivo
How it was run: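 Single intravenous dose of 1 mg/kg. Plasma was sampled at serial times over 24 h and measured by LC-MS/MS. Clearance was derived by pharmacokinetic analysis.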

[10] = Volume of distribution at steady state in mouse at 1 mg/kg, iv administered as single dose after 24 hrs by liquid chromatography-mass spectroscopy; format: ADME, organism-based; set-up: dose 1 mg/kg, route intravenous; details: in vivo, read-out: Vdss
[11] = Volume of distribution at steady state in rat at 1 mg/kg, iv administered as single dose after 24 hrs by liquid chromatography-mass spectroscopy; format: ADME, organism-based; set-up: dose 1 mg/kg, route intravenous; details: in vivo, read-out: Vdss
[12] = Half life in mouse at 3 mg/kg, po administered as single dose by liquid chromatography-mass spectroscopy; format: ADME, organism-based; set-up: dose 3 mg/kg, route oral; details: in vivo
[13] = Half life in monkey at 3 mg/kg, po administered as single dose by liquid chromatography-mass spectroscopy; format: ADME, organism-based, Macaca mulatta; set-up: dose 3 mg/kg, route oral; details: rhesus monkey, in vivo
How it was run: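 Single oral dose of 3 mg/kg. Plasma was sampled at serial times over 24 h and measured by LC-MS/MS. Half-life was derived by pharmacokinetic analysis.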

[14] = Oral bioavailability in rat at 3 mg/kg administered as single dose after 24 hrs by liquid chromatography-mass spectroscopy; format: ADME, organism-based; details: in vivo
[15] = Oral bioavailability in dog at 3 mg/kg administered as single dose after 24 hrs by liquid chromatography-mass spectroscopy; format: ADME, organism-based, Canis lupus familiaris; details: in vivo
[16] = biological target: Angiotensin-converting enzyme (Homo sapiens, UniProt P12821); test: Inhibition of ACE
Sequence of Angiotensin-converting enzyme (P12821 whole entry): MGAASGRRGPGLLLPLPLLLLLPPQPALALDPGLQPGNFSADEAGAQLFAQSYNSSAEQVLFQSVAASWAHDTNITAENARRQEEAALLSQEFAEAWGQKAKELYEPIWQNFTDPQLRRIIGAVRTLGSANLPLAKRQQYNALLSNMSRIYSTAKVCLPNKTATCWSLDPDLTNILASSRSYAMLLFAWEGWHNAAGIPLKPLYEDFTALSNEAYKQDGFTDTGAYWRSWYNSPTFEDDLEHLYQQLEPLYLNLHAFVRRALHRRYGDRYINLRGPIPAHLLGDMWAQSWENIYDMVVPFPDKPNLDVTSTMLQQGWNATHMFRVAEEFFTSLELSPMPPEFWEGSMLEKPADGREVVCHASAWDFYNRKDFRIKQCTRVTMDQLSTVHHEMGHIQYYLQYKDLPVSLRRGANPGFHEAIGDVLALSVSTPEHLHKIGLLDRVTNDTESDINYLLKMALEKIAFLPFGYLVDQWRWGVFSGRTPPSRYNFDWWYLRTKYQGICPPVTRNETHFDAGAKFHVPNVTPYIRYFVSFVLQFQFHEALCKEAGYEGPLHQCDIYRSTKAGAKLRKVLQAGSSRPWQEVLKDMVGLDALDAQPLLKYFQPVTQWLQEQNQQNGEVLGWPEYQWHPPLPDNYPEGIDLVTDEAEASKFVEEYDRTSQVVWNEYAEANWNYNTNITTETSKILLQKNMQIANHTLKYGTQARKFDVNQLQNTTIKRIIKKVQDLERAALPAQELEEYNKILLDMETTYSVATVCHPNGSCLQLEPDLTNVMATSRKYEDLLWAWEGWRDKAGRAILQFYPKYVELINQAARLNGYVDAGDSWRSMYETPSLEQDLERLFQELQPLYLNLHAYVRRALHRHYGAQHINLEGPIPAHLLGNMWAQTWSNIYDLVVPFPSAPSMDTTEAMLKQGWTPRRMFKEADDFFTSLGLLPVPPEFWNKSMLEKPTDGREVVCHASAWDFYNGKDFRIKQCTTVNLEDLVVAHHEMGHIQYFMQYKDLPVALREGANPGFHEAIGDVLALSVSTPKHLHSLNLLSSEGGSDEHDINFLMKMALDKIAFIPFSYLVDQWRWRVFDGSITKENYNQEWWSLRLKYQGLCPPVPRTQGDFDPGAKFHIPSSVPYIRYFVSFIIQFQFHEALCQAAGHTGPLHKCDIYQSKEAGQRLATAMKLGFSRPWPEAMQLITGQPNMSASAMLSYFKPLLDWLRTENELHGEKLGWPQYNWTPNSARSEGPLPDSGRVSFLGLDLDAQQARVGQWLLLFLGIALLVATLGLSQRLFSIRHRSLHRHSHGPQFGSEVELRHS

[17] = biological target: Voltage-gated inwardly rectifying potassium channel KCNH2 (Homo sapiens, UniProt Q12809); test: Inhibition of human ERG up to 10 uM
Sequence of Voltage-gated inwardly rectifying potassium channel KCNH2 (Q12809 whole entry): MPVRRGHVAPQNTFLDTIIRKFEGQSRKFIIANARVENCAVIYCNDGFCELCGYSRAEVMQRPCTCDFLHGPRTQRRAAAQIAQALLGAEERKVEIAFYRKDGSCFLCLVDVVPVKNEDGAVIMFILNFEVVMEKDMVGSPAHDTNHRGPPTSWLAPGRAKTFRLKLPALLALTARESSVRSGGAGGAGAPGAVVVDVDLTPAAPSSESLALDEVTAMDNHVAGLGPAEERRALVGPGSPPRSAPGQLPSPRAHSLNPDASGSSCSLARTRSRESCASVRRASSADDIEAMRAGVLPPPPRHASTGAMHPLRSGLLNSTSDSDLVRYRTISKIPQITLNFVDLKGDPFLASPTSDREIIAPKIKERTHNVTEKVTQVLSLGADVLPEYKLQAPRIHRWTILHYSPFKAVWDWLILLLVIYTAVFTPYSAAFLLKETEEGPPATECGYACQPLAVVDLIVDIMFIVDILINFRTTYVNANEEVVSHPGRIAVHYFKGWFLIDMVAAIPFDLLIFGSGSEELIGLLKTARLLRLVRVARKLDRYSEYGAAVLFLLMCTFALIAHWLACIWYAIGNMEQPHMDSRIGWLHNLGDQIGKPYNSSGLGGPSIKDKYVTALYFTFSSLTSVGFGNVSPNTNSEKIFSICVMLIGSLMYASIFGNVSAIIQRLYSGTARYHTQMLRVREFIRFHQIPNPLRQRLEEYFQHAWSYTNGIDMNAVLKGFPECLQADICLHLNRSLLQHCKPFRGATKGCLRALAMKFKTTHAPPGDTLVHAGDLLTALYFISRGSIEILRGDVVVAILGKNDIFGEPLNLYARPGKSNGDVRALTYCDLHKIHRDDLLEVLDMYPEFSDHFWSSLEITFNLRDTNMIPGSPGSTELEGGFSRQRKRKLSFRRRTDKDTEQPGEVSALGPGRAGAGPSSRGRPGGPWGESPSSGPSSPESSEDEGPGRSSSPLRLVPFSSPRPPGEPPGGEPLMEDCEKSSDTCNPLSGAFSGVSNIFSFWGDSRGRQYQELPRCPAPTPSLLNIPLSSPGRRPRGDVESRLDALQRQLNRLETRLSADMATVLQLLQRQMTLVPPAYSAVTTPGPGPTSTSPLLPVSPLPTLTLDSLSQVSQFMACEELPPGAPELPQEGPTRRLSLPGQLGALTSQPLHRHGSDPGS

[18] = tested on: Human immunodeficiency virus 1; test: Antiviral activity against HIV1 isolate 05-121786 assessed as inhibition of viral replication after 7 days by scintillation counting; format: functional, organism-based; details: Human immunodeficiency virus 1, isolate 05-121786, 168 h
[19] = tested on: Human immunodeficiency virus 1; test: Antiviral activity against HIV1 isolate 05-121789 assessed as inhibition of viral replication after 7 days by scintillation counting; format: functional, organism-based; details: Human immunodeficiency virus 1, isolate 05-121789, 168 h
[20] = tested on: Human immunodeficiency virus 1; test: Antiviral activity against HIV1 isolate 05-121792 assessed as inhibition of viral replication after 7 days by scintillation counting; format: functional, organism-based; details: Human immunodeficiency virus 1, isolate 05-121792, 168 h
[21] = tested on: Human immunodeficiency virus 1; test: Antiviral activity against HIV1 isolate 05-121797 assessed as inhibition of viral replication after 7 days by scintillation counting; format: functional, organism-based; details: Human immunodeficiency virus 1, isolate 05-121797, 168 h
[22] = tested on: Human immunodeficiency virus 1; test: Antiviral activity against HIV1 isolate 05-121772 assessed as inhibition of viral replication after 7 days by scintillation counting; format: functional, organism-based; details: Human immunodeficiency virus 1, isolate 05-121772, 168 h
[23] = tested on: Human immunodeficiency virus 1; test: Antiviral activity against HIV1 isolate 05-121773 assessed as inhibition of viral replication after 7 days by scintillation counting; format: functional, organism-based; details: Human immunodeficiency virus 1, isolate 05-121773, 168 h
[24] = tested on: Human immunodeficiency virus 1; test: Antiviral activity against HIV1 isolate 05-121779 assessed as inhibition of viral replication after 7 days by scintillation counting; format: functional, organism-based; details: Human immunodeficiency virus 1, isolate 05-121779, 168 h
[25] = tested on: Human immunodeficiency virus 1; test: Antiviral activity against HIV1 isolate 05-121781 assessed as inhibition of viral replication after 7 days by scintillation counting; format: functional, organism-based; details: Human immunodeficiency virus 1, isolate 05-121781, 168 h
[26] = tested on: Human immunodeficiency virus 1; test: Antiviral activity against HIV1 isolate 05-121788 assessed as inhibition of viral replication after 7 days by scintillation counting; format: functional, organism-based; details: Human immunodeficiency virus 1, isolate 05-121788, 168 h
[27] = tested on: Human immunodeficiency virus 1; test: Antiviral activity against HIV1 isolate 05-121794 assessed as inhibition of viral replication after 7 days by scintillation counting; format: functional, organism-based; details: Human immunodeficiency virus 1, isolate 05-121794, 168 h

IC50 [1]: 1.5 nM | IC50 [3]: > 2500 nM | IC50 [4]: 3.14 nM | inhibition (INH) [5]: Not Active | inhibition (INH) [6]: Not Active | inhibition (INH) [7]: Not Active | Vd [8]: 5.3 L/kg | clearance [9]: 5.5 mL/min/kg | Vd [10]: 4.2 L/kg | Vd [11]: 2.1 L/kg | half-life [12]: 4.1 h | half-life [13]: > 12 h | bioavailability [14]: 21% | bioavailability [15]: 21% | IC50 [16]: 193 nM | IC50 [18]: 1 nM | IC50 [19]: 1 nM | IC50 [20]: 1 nM | IC50 [21]: 1 nM | IC50 [22]: 1 nM | IC50 [23]: 1 nM | IC50 [24]: 1 nM | IC50 [25]: 1 nM | IC50 [26]: 1 nM | IC50 [27]: 1 nM
SMILES: CN1CCN(c2cccc3nc(CN(C)[C@H]4CCCc5cccnc54)c(CO)n23)CC1
IC50 [2]: > 1000 nM | inhibition (INH) [17]: Not Active
